Experimental data reported in publication PMC2834294 (Chemistry & biology, 2010).

Assays:
Type in all cases: cell-based
TRPML3 [1] = target: T1, TRPML3 (Homo sapiens, UniProt Q8TDD5); test: Whole-cell patch-clamp, HEK293 cells transiently transfected with TRPML3; conditions: for nA/pF (-80 mV) (TRPML3): current density at −80 mV, 10 µM in standard bath solution, mean ±SEM (n≥3); for average current density relative to constitutively active TRPML3 A419P: whole-cell, −80 mV
T1 sequence (Q8TDD5 1-553): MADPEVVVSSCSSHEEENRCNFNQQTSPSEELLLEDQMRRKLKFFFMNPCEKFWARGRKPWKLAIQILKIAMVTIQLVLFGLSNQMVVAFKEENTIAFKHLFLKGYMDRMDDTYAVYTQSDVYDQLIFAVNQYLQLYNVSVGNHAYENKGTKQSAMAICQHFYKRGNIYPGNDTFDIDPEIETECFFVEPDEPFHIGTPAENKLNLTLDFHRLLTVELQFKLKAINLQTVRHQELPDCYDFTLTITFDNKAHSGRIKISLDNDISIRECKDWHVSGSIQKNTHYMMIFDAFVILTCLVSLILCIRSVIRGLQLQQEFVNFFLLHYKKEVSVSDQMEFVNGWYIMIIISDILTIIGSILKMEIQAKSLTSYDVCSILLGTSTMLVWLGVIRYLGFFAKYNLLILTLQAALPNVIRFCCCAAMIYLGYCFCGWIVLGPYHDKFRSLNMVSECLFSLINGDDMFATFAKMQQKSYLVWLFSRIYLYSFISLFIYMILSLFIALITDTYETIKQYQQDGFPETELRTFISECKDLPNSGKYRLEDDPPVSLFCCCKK
Procedure, shortened: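 Whole-cell patch clamp was done on HEK293 cells 24 h after transient transfection with human TRPML3 or YFP; constitutively active TRPML3(A419P) cells served as positive control. Bath solution (mM): 138 NaCl, 5.4 KCl, 2 MgCl2, 2 CaCl2, 10 HEPES, 10 d-glucose; pH 7.4. Pipette solution (mM): 140 CsCl, 10 HEPES, 3 ATP-Na, 1 BAPTA, 2 MgCl2; pH 7.2. Compounds at 10 µM were perfused. Capacitance-normalized current at −80 mV is reported as mean ± SEM, n≥3.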

TRPML3 [2] = target: T1, TRPML3; test: Fura-2 calcium imaging, HEK293 cells transiently expressing TRPML3; conditions: for ⊗F340/F380 (TRPML3): 10 µM compound, mean ±SEM (n≥3); for kinetics of intracellular calcium increase: TRPML3-transfected HEK293 cells
Procedure, shortened: (§1)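 HEK293 cells were transiently transfected (Genejammer) with the human channel construct or YFP control and measured 24 h later. Cells on glass coverslips were loaded with 4 µM fura-2-AM in bath solution (mM: 138 NaCl, 6 KCl, 2 MgCl2, 2 CaCl2, 10 HEPES, 5.5 D-glucose; pH 7.4). Compounds were applied at 10 µM and the F340/F380 ratio recorded. Values are mean ± SEM, n≥3.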

[3] = system: YFP-expressing HEK293 cells; test: Fura-2 calcium imaging, YFP-expressing HEK293 cells; conditions: mean ±SEM (n≥3)
Procedure, shortened: as §1

danio rerio TRPN1 = danio rerio TRPN1 (Danio rerio, UniProt Q7T1G6); conditions: for Emax: HEK293, read-out: Max % Activation (Control)
Procedure, shortened: (§2)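 HEK293 lines stably expressed YFP-fused human TRPML3 or zebrafish TRPN1 (G418 0.8 mg/ml, twice subcloned) and were plated at 1,500 cells/well for 23 h at 37 °C. After Fluo-8 loading (1 h 37 °C, 30 min RT), a 5 s basal read and 120 s post-addition read were taken. Max/basal ratios were normalized to DMSO and carbachol (87 µM).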

[4] = target: T2, TRPML3 coexpressed with TRPML1 (Homo sapiens, UniProt Q8TDD5); test: Calcium imaging, HEK293 cells coexpressing TRPML3 with TRPML1; conditions: 10 µM
T2 sequence (Q8TDD5 1-553): T1 sequence (Q8TDD5 1-553)
Procedure, shortened: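 Human TRPML3 and TRPML1 were transiently coexpressed in HEK293 cells (Genejammer) and imaged 24 h post-transfection. Cells on glass coverslips were loaded with 4 μM fura-2-AM in bath solution (mM: 138 NaCl, 6 KCl, 2 MgCl₂, 2 CaCl₂, 10 HEPES, 5.5 D-glucose, pH 7.4) and read on a monochromator imaging system. Test compound was 10 μM. Mean ± SEM, n≥3 independent experiments, 20–30 cells each.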

TRPML3 [5] = target: T1, TRPML3; conditions: HEK293, read-out: Max % Activation (TRPML3)
Procedure, shortened: as §2

TRPML3 [6] = target: T1, TRPML3; test: Excised; conditions: patches held at −80 mV
TRPML2 = target: T3, TRPML2 (Homo sapiens, UniProt Q8IZK6); test: Fura-2 calcium imaging, HEK293 cells expressing TRPML2; conditions: 10 µM
T3 sequence (Q8IZK6 1-566): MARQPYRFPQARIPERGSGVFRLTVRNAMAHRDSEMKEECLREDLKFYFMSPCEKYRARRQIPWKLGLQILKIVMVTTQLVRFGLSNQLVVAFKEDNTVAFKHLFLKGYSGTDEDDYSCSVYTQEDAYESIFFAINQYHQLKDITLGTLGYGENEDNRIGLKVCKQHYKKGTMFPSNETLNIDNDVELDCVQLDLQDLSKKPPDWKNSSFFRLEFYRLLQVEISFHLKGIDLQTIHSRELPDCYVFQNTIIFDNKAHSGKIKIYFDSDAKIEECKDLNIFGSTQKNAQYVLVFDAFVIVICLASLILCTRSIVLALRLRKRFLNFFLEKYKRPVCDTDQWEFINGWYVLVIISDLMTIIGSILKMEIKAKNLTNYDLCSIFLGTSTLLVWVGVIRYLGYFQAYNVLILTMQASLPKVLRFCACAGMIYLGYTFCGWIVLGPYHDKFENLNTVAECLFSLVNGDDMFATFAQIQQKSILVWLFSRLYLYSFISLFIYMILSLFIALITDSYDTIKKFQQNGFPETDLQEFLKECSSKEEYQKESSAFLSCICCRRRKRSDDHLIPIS
Procedure, shortened: as §1

TRPML3 [7] = target: T1, TRPML3; test: Whole-cell patch-clamp with intracellular application; conditions: whole-cell, −80 mV

danio rerio TRPN1, sequence (Q7T1G6 1-1614): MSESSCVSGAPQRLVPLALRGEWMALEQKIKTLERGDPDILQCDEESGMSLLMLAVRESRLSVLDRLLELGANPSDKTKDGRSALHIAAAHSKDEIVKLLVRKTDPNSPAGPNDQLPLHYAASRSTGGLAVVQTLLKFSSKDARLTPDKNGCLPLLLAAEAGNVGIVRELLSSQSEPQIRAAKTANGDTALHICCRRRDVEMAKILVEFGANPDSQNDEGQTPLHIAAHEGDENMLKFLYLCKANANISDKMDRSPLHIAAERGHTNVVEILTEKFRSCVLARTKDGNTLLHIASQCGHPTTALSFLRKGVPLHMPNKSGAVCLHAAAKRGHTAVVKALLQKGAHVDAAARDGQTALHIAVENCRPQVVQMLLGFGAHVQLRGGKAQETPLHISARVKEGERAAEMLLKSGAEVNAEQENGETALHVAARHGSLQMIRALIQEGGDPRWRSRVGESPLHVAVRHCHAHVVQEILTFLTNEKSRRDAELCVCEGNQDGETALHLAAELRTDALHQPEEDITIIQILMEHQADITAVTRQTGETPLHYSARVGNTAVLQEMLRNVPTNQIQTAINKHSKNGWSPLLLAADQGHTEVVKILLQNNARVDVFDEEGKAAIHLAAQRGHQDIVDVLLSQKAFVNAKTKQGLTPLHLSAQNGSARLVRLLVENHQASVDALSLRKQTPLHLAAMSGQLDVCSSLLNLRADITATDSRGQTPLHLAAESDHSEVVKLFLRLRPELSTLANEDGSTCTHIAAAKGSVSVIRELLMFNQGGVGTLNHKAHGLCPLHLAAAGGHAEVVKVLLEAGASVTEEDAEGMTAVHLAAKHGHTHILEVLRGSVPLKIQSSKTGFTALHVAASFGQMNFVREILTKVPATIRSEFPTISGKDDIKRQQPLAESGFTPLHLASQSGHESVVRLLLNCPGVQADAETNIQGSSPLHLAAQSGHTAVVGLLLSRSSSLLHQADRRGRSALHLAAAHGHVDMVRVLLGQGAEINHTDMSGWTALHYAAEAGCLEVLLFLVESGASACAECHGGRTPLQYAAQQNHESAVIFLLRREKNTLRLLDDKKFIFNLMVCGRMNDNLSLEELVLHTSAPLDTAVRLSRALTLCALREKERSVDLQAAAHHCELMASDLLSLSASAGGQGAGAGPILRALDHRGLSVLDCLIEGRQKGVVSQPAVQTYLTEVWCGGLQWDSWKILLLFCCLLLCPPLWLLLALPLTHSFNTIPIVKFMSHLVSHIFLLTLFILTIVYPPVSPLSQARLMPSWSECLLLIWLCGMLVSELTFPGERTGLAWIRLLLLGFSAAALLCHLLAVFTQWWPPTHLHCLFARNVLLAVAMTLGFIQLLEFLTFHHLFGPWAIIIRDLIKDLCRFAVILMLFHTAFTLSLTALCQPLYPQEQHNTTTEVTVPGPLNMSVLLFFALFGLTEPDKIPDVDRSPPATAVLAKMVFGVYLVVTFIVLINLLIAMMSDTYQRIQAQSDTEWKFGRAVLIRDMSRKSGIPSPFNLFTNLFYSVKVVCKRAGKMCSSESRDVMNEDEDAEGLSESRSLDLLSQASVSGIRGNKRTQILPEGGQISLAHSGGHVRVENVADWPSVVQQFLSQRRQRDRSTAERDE

Compound | nA/pF (-80 mV) (TRPML3) (TRPML3 [1]) | average current density relative to constitutively active TRPML3 A419P (TRPML3 [1]) | ⊗F340/F380 (TRPML3) (TRPML3 [2]) | ⊗F340/F380 (Control) [3] | EC50 (danio rerio TRPN1) | Emax (danio rerio TRPN1) | calcium imaging response when TRPML1 was coexpressed with TRPML3 [4] | Emax (TRPML3 [5]) | TRPML3 activity in excised patches (TRPML3 [6]) | kinetics of intracellular calcium increase (TRPML3 [2]) | TRPML3 activation in whole-cell patch-clamp (TRPML3 [1]; control compound) | intracellular calcium response in TRPML3-transfected cells (TRPML3 [2]) | response in HEK293 cells expressing TRPML2 (TRPML2) | response to intracellular application (infusion) (TRPML3 [7])
O=S(=O)(Nc1ccccc1N1CCOCC1)c1ccc(Cl)s1 [SF-23, 5-chloro-N-(2-morpholin-4-ylphenyl)thiophene-2-sulfonamide] | −0.37 ±0.08 nA/pF | comparable to average current densities obtained from cells expressing the constitutively active varitint-waddler mutant isoform A419P | 0.93 ±0.07 | 0.005 ±0.005 | > 29.9 µM | 1 ± 1% | strong reduction of the calcium imaging responses | 174 ± 1% | markedly increased TRPML3 activity |  |  |  |  | 
CCCOc1cc(C)c(Cl)cc1S(=O)(=O)N(CC)CC [SF-33, 5-chloro-N,N-diethyl-4-methyl-2-propoxybenzenesulfonamide] | −0.06 ±0.02 nA/pF |  | 0.65 ±0.10 |  | > 29.9 µM | 2 ± 1% |  | 119 ± 21% |  | slowest kinetics |  |  |  | 
CCCN(CCC)S(=O)(=O)c1ccc(C(=O)O)cc1 [probenicid, 4-(dipropylsulfamoyl)benzoic acid, reference compound] |  |  |  |  |  |  |  |  |  |  | did not activate TRPML3 | did not elicit any responses |  | 
COc1ccccc1C1CN=NC12CCCc1ccccc1C2=O (centres unmarked) [SF-61, 4-(2-methoxyphenyl)spiro[3,4-dihydropyrazole-5,8’-6,7-dihydro-5H-benzo[7]annulene]-9’-one] | −0.07 ±0.01 nA/pF |  | 0.56 ±0.03 |  | > 29.9 µM | 2 ± 1% |  | 102 ± 22% |  |  |  |  |  | 
Cc1ccc(N2CCN(S(=O)(=O)N3CCCCC3)CC2)c(C)c1 [SF-41, 1-(2,4-dimethylphenyl)-4-piperidin-1-ylsulfonylpiperazine] | −0.42 ±0.07 nA/pF | Stronger responses | 0.99 ±0.07 | 0.015 ±0.001 | > 29.9 µM | 12 ± 1% |  | 138 ± 12% |  | much more rapid increase than the other compounds |  |  | elicited responses | 
Cc1ccccc1S(=O)(=O)c1c(C)cc(C)n(C(C)C)c1=O [SF-81, 4,6-dimethyl-3-(2-methylphenyl)sulfonyl-1-propan-2 ylpyridin-2-one] |  | comparable to average current densities obtained from cells expressing the constitutively active varitint-waddler mutant isoform A419P | 0.62 ±0.05 |  | > 29.9 µM | 1% |  | 138 ± 21% |  |  |  |  | elicited responses | 
CCOc1ccc(S(=O)(=O)NC(C)(C)C)cc1-c1nc(=O)c2c([nH]1)c(C(C)(C)C)nn2C [SN-1, N-tert-butyl-3-(3-tert-butyl-1-methyl-7-oxo-4H-pyrazolo[4,3-d]pyrimidin-5-yl)-4-ethoxybenzenesulfonamide] | −0.33 ±0.10 nA/pF | comparable to average current densities obtained from cells expressing the constitutively active varitint-waddler mutant isoform A419P | 1.15 ±0.06 | 0.005 ±0.004 | > 29.9 µM | 6% |  | 151 ± 14% |  |  |  |  |  | 
CCOc1ccc(S(=O)(=O)N2CCCCCC2)c2ccccc12 [SF-31, 1-(4-ethoxynaphthalen-1-yl)sulfonylazepane] | −0.19 ±0.03 nA/pF | comparable to average current densities obtained from cells expressing the constitutively active varitint-waddler mutant isoform A419P | 1.00 ±0.10 | −0.011 ±0.001 | > 29.9 µM | 2 ± 1% |  | 130 ± 20% |  |  |  |  |  | 
CCOc1ccc(S(=O)(=O)N2CCCCC2)c(C)c1C [SF-32, 1-(4-ethoxy-2,3-dimethylphenyl)sulfonylpiperidine] | −0.02 ±0.01 nA/pF |  | 0.52 ±0.05 |  | > 29.9 µM | 2 ± 1% |  | 119 ± 5% |  |  |  |  |  | 
Cc1ccc(S(=O)(=O)n2nccc2-c2c(-c3ccc(Cl)cc3)noc2C)cc1 [SF-11, 3-(4-chlorophenyl)-5-methyl-4-[2-(4-methylphenyl)sulfonylpyrazol-3-yl]-1,2-oxazole] | −0.14 ±0.02 nA/pF |  | 0.72 ±0.05 |  | > 29.9 µM | 8 ± 1% |  | 135 ± 20% |  |  |  |  |  | elicited responses when applied intracellularly
